Measured values from ChEMBL document CHEMBL5678798 (Clin Cancer Res, 2009).
Active and inactive are the calls of the source. No cut-off for these calls is given here.

Columns and labels:
[1] = Antiproliferative activity against human HuNS1 cells assessed as reduction in cell viability after 72 hrs by CellTiter-Glo assay; type: functional, cell-based; settings: HuNS1, 72 h
Method in brief: (§1)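 Cells seeded in 96-well plates, left overnight at 37°C, then exposed to a range of test concentrations for 72 h. Viability read by CellTiter-Glo luminescence; IC50 from four-parameter curve fit. Lines kept at 37°C, 5% CO2, in recommended growth medium.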

NCI-H1299 = assay: Antiproliferative activity against human NCI-H1299 cells assessed as reduction in cell viability after 72 hrs by CellTiter-Glo assay; type: functional, cell-based; settings: NCI-H1299, 72 h; method in brief: as §1
LNCaP = assay: Antiproliferative activity against human LNCaP cells assessed as reduction in cell viability after 72 hrs by CellTiter-Glo assay; type: functional, cell-based; method in brief: as §1
[2] = Cytotoxicity against human PREC cells assessed as growth inhibition after 72 hrs by CellTiter-Glo assay relative to control; type: toxicity, cell-based; settings: read-out: GI
COLO 205 = assay: Induction of cell cycle arrest in human COLO 205 cells assessed as effect on sub-2N-DNA content at 0.03 to 10 uM incubated for 24 to 48 hrs by propidium iodide staining based flow cytometric analysis; type: functional; settings: dose 0.03-10 µM, time lower 24.0 hrs, time upper […]
Method in brief: (§2)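 COLO 205, MCF-7 or NCI-H929 cells seeded in 96-well plates overnight at 37°C, then exposed to DMSO or increasing compound concentrations for 24 or 48 h. Fixed and stained with propidium iodide (Vindelov method), then analysed by flow cytometry for sub-G1, G1, S and G2-M fractions. Experiment repeated twice.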

NCI-H929 = assay: Induction of cell cycle arrest in human NCI-H929 cells assessed as decrease in cells accumulation at G2/M phase at 0.03 to 10 uM incubated for 24 to 48 hrs by propidium iodide staining based flow cytometric analysis; type: functional; settings: dose 0.03-10 µM, time lower 24.0 hrs, time upper […]; method in brief: as §2
MCF7 = assay: Induction of cell cycle arrest in human MCF7 cells assessed as cells accumulation at G2 phase at 1 umol/L incubated for 48 hrs by propidium iodide staining based flow cytometric analysis (reference value: 17%); type: functional; settings: dose 1 µmol/L, at 1 µM; method in brief: as §2
NIH-3T3/LISN = assay: In vivo inhibition of IGF1R in mouse NIH-3T3/LISN cells implanted in IGF1-stimulated nu/nu CD-1 mouse assessed as reduction in IGF1R phosphorylation at 30 mg/kg, po pretreated for 48 to 72 hrs followed by IGF1 stimulation and measured after 10 min by […] relative to control; type: functional, organism-based; settings: time 2880-4330 min
Method in brief: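 Time course: tumor-bearing female nu/nu CD-1 mice, three per group, given a single oral 30 mg/kg dose or vehicle. IGF-I given 10 min before blood and tumor collection at each time point. Tumor phospho-IGF-IR/total IGF-IR measured by capture-plate europium phosphotyrosine assay and expressed as % of ligand-stimulated control.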

Activin receptor type-2B = Activin receptor type-2B (Homo sapiens, UniProt Q13705); assay: Inhibition of ActRIIB (unknown origin)
[3] = target: RAC-beta serine/threonine-protein kinase (Homo sapiens, UniProt P31751); assay: Inhibition of AKT2 (unknown origin)
[4] = target: Serine/threonine-protein kinase B-raf (Homo sapiens, UniProt P15056, V600E); assay: Inhibition of B-Raf V600E mutant (unknown origin)
[5] = target: Dual specificity protein kinase CLK2 (Homo sapiens) (UniProt P49760); assay: Inhibition of N-terminal GST-tagged recombinant human CLK2 (138 to end residues) expressed in baculovirus infected Sf21 cells at 0.3 uM by filter binding assay relative to control
Method in brief: (§3)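 Outsourced single-concentration screen in a commercial panel of 233 protein kinases, run as radiometric filter-binding activity assays. Test agent was tested at 0.3 or 3 µmol/L, as given in each line, from a 10 mmol/L DMSO stock. Activity is expressed as percent inhibition relative to control.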

[6] = target: Serine/threonine-protein kinase Nek3 (Homo sapiens) (UniProt P51956); assay: Inhibition of N-terminal 6His-tagged recombinant full length human NEK3 expressed in baculovirus infected Sf21 cells at 0.3 uM by filter binding assay relative to control
Method in brief: (§4)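 KinaseProfiler panel of 233 kinases: radiometric filter-binding activity assays with compound at 0.3 or 3 µmol/L. Read-out is percent inhibition.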

[7] = target: Activated CDC42 kinase 1 (Homo sapiens) (UniProt Q07912); assay: Inhibition of N-terminal GST-tagged recombinant human ACK1 (1 to 389 residues) expressed in baculovirus infected Sf21 cells at 3 uM by filter binding assay relative to control; method in brief: as §3
[8] = target: ALK tyrosine kinase receptor (Homo sapiens) (UniProt Q9UM73); assay: Inhibition of N-terminal His6-tagged recombinant human ALK (1058 to end residues) expressed in baculovirus infected Sf21 cells at 3 uM by filter binding assay relative to control; method in brief: as §3
[9] = target: Tyrosine-protein kinase receptor UFO (Homo sapiens) (UniProt P30530); assay: Inhibition of N-terminal His6-tagged recombinant human Axl (473 to end residues) expressed in Sf21 cells at 3 uM by filter binding assay relative to control
[10] = target: Serine/threonine-protein kinase DCLK2 (Homo sapiens) (UniProt Q8N568); assay: Inhibition of N-terminal 6His-tagged recombinant human DCAMKL2 (376 to end residues) expressed in baculovirus infected Sf21 cells at 3 uM by filter binding assay relative to control; method in brief: as §3
Homo sapiens = species on record: Homo sapiens; assay: Inhibition of N-terminal GST-tagged recombinant human MAPK1 expressed in Escherichia coli at 3 uM by filter binding assay relative to control; method in brief: as §3
[11] = target: Dual specificity mitogen-activated protein kinase kinase 6 (Homo sapiens) (UniProt P52564); assay: Inhibition of N-terminal maltose binding protein-tagged human MKK6 (4 to end residues) expressed in Escherichia coli at 3 uM by filter binding assay relative to control
[12] = target: FKBP12A/mTOR (Homo sapiens) (UniProt P62942+P42345); assay: Inhibition of human mTOR/FKBP12 at 3 uM by filter binding assay relative to control; type: protein-complex assay
[13] = target: cAMP-dependent protein kinase catalytic subunit PRKX (Homo sapiens) (UniProt P51817); assay: Inhibition of N-terminal 6His-tagged recombinant full-length human PrKX expressed in baculovirus infected Sf21 cells at 3 uM by filter binding assay relative to control; method in brief: as §4
[14] = target: Proto-oncogene tyrosine-protein kinase receptor Ret (Homo sapiens) (UniProt P07949); assay: Inhibition of N-Terminal GST-tagged recombinant human Ret (658 to end residues) expressed in baculovirus infected Sf21 cells at 3 uM by filter binding assay relative to control; method in brief: as §4
[15] = target: Serine/threonine-protein kinase Sgk1 (Homo sapiens) (UniProt O00141); assay: Inhibition of human SGK at 3 uM by filter binding assay relative to control
[16] = target: Tyrosine-protein kinase BTK (Homo sapiens, UniProt Q06187); assay: Inhibition of N-terminal His6-tagged recombinant full-length human BTK expressed in baculovirus infected Sf21 cells by filter binding assay
[17] = target: Insulin-like growth factor 1 receptor (Homo sapiens, UniProt P08069); assay: Inhibition of N-terminal 6His-tagged recombinant human IGF-1R (959 to end residues) expressed in baculovirus infected Sf21 cells by filter binding assay

Sequence of Serine/threonine-protein kinase Nek3 (Homo sapiens) (P51956 whole entry): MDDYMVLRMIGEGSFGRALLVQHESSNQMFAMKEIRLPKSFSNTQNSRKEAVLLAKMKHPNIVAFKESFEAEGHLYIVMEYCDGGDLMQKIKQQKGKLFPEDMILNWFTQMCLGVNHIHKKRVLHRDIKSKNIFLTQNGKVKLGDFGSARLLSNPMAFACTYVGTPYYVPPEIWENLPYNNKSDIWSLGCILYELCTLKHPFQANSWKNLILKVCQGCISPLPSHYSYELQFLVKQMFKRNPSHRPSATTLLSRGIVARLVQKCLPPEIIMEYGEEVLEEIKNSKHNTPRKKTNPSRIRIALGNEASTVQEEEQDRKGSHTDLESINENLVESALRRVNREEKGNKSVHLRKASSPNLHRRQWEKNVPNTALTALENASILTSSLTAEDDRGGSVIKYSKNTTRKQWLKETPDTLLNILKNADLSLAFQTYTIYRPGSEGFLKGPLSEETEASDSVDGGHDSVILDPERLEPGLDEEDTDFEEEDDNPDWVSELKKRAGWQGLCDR
Sequence of Activin receptor type-2B (Q13705 whole entry): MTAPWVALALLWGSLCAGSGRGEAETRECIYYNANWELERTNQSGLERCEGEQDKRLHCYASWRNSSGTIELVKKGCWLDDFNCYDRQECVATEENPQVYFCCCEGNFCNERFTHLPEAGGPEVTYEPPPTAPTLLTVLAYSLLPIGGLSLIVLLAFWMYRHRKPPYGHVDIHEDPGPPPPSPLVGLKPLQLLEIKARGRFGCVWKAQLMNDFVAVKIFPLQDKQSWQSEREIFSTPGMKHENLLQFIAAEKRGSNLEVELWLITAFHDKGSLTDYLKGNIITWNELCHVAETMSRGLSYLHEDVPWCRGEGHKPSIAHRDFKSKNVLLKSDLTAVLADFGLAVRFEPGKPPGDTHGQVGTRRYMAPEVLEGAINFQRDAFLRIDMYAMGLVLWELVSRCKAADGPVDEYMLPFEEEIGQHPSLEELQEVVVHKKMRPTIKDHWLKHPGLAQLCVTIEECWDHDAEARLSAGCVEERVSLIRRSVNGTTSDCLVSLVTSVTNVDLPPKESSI
Sequence of Dual specificity protein kinase CLK2 (Homo sapiens) (P49760 whole entry, looked up): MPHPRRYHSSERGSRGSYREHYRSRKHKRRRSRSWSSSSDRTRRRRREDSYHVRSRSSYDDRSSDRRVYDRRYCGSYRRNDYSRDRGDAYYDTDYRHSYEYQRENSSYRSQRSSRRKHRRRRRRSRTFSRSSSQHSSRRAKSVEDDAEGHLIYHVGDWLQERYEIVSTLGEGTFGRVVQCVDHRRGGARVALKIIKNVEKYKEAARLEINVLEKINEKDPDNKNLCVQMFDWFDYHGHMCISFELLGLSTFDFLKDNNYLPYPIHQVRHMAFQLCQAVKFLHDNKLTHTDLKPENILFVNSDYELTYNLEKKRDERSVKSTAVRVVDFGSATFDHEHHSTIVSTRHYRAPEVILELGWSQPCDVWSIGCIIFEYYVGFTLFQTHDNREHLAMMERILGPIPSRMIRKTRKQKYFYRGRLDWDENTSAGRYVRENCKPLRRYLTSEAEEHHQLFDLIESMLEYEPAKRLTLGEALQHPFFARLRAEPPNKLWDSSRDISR
Sequence of Tyrosine-protein kinase receptor UFO (Homo sapiens) (P30530 whole entry): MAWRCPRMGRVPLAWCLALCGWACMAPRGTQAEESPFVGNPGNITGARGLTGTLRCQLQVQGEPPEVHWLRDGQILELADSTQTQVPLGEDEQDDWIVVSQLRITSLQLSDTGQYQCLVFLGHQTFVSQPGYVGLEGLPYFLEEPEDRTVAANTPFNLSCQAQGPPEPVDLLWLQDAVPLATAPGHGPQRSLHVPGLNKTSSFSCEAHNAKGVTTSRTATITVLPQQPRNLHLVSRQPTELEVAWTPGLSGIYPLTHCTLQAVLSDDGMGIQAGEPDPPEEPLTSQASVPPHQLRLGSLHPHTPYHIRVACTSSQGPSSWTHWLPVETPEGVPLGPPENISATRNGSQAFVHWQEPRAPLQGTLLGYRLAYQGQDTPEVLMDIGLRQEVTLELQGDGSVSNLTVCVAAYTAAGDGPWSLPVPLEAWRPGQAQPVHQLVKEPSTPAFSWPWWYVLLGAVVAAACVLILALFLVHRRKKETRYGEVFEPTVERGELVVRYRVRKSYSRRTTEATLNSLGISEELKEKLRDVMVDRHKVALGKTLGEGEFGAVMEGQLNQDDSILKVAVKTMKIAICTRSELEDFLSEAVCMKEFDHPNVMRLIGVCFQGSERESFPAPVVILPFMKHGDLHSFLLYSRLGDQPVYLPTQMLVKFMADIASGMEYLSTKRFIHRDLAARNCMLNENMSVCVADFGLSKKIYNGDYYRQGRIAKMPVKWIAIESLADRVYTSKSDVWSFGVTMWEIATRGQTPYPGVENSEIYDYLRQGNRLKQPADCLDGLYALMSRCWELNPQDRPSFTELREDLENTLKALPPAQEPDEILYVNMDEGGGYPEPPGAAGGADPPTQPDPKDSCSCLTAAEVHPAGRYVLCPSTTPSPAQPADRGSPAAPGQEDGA
Sequence of Serine/threonine-protein kinase Sgk1 (Homo sapiens) (O00141 whole entry): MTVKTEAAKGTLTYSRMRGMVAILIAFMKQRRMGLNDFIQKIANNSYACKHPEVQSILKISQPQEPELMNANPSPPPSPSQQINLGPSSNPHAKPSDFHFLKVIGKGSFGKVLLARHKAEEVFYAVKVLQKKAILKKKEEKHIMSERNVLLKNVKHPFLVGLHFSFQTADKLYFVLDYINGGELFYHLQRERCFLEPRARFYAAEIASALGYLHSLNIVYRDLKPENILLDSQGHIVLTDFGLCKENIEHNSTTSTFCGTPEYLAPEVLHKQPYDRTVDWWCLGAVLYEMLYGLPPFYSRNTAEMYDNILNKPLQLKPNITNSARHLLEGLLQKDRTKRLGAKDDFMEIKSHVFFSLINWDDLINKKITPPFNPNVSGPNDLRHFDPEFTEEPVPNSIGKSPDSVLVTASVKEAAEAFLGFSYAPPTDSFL
Sequence of Serine/threonine-protein kinase B-raf (P15056 2-766 V600E limits assumed): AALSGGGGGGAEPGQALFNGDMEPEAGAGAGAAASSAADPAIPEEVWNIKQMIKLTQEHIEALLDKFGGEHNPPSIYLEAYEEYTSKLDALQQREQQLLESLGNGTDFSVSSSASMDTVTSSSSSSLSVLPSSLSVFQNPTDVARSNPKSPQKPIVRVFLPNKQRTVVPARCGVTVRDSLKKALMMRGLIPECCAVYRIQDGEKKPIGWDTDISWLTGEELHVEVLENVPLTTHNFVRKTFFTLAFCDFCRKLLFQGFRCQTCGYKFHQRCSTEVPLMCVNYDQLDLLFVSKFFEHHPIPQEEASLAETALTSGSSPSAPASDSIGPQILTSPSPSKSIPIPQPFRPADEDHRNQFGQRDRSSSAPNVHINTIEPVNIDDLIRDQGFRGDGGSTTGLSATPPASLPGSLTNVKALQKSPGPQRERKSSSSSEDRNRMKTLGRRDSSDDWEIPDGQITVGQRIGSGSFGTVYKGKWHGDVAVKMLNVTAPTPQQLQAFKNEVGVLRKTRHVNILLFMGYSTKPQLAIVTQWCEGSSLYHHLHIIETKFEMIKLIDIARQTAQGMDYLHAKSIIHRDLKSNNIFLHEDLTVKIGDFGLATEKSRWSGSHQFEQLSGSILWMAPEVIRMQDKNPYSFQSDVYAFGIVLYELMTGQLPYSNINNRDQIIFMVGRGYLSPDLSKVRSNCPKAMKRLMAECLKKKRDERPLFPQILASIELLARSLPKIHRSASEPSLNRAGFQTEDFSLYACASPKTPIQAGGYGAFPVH
Sequence of RAC-beta serine/threonine-protein kinase (P31751 whole entry): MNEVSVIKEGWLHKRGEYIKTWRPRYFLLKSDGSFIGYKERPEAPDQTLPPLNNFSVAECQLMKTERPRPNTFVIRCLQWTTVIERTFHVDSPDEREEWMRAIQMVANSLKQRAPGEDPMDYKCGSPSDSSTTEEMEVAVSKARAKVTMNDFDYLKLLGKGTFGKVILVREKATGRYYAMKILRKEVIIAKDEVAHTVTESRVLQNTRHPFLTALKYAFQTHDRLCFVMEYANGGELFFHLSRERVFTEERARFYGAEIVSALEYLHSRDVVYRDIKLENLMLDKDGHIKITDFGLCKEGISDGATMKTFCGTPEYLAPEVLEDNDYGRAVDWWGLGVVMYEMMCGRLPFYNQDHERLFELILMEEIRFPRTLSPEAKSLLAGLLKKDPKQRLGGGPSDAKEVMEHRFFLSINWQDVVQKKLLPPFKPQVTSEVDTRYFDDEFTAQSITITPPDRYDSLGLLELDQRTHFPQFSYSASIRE
Sequence of FKBP12A/mTOR (Homo sapiens) (P62942 2-108 limits assumed, other chains not shown): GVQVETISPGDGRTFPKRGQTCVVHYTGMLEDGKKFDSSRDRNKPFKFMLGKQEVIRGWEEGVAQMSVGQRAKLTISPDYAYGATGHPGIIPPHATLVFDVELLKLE
Sequence of Serine/threonine-protein kinase DCLK2 (Homo sapiens) (Q8N568 whole entry): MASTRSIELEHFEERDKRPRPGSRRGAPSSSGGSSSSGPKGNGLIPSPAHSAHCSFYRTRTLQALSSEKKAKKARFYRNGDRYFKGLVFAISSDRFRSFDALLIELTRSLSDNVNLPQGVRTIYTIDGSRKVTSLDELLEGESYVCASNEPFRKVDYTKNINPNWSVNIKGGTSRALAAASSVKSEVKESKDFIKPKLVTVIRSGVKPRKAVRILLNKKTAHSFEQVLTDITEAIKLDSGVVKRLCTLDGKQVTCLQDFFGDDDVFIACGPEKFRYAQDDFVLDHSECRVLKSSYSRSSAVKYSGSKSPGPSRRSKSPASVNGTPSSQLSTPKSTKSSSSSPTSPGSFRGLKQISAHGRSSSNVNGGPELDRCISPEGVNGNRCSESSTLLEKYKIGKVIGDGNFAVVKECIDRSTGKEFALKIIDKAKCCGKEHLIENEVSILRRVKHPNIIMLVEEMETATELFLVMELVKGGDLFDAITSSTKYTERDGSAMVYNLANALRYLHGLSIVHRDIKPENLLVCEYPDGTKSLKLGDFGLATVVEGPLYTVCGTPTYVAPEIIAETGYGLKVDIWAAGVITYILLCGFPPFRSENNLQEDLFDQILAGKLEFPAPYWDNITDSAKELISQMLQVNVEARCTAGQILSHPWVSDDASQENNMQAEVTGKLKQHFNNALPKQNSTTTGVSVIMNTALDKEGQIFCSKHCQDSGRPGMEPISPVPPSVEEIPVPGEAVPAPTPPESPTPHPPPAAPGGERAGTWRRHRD

Q: What does the source list for CCc1cc(Nc2nccc(-c3c(-c4ccc(OC)c(C(=O)Nc5c(F)cccc5F)c4)nc4ccccn34)n2)c(OC)cc1N1CCC(N2CCN(S(C)(=O)=O)CC2)CC1?
A: IC50 [1]: > 30 µM; IC50 (NCI-H1299): > 20 µM; IC50 (LNCaP): > 20 µM; inhibition at 72 h [2]: 45%; Activity (COLO 205): inactive; Activity (NCI-H929): Active; Activity (MCF7): 11%; inhibition (NIH-3T3/LISN): inactive; IC50 (Activin receptor type-2B): > 10 µM; IC50 [3]: > 10 µM; IC50 [4]: > 2 µM; inhibition [5]: 0%; inhibition [6]: 1%; inhibition [7]: 34%; inhibition [8]: 39%; inhibition [9]: 1%; inhibition [10]: 0%; inhibition (Homo sapiens): -10%; inhibition [11]: 0%; inhibition [12]: 4%; inhibition [13]: 1%; inhibition [14]: 52%; inhibition [15]: 1%; IC50 [16]: 0.357 µM; IC50 [17]: 0.058 µM
